# This is one part of a sample in which hits are shown more often than they occur.
# ROMK primary – ROMK potassium channel modulators, primary screen, cell-based, thallium flux, MLSMR library; AID 1918, 2009; Tet-inducible ROMK, thallium flux fluorescence; actives lie on both sides; ATP-sensitive inward rectifier potassium channel 1 (Homo sapiens), P48048; 130,000 tested, 2% active; B-score at 10 µM;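 active = signal ratio slope over the read window, or its plate-corrected B-score, at least 3 SD from the plate mean, either direction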;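 note: B-score of the F/F0 ratio slope over 7 to 12 s after thallium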
# Target sequence (P48048 whole entry, looked up): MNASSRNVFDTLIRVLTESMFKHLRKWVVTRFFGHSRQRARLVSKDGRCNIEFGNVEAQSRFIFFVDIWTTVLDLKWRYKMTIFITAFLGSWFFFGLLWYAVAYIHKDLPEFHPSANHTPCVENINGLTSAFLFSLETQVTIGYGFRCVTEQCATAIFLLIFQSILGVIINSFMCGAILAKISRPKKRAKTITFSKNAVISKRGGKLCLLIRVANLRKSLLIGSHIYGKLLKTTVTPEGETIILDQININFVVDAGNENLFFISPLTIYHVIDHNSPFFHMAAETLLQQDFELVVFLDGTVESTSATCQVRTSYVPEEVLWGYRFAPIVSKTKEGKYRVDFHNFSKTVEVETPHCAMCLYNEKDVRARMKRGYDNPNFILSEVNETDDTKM
# Pf gametocyte – late stage P. falciparum gametocyte viability inhibitors, primary screen, ATP luminescence, HTS | 150,000 tested, 0.065% active | P. falciparum stage V gametocytes, 24 h | inhibition, % at 10.9 µM;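 active = inhibition above the mean plus 3 SD of compounds within the control limits, set per campaign, cut at about 38% in these data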;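 note: 0% = DMSO wells and 100% = medium only without gametocytes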
# Calb biofilm kill – clotrimazole potentiators killing C. albicans biofilm, primary screen, 4-compound mixtures; C. albicans biofilm persisters + clotrimazole, fluorescence viability; primary screen in compound mixtures of four per well; 120,000 tested, 0.02% active; inhibition, % at 7.6 µM; AID 1242, 2008;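 active = inhibition above 30.3% in the primary screen of four-compound pools, then above 30% when the compound was retested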;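 note: compounds exposed to preformed 24 h biofilms for 48 h; 0% = untreated biofilm control and 100% = clotrimazole plus chlorhexidine kill blank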
#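 Probe or stimulus – Clotrimazole 50 µg/mL co-treatment · System – C. albicans biofilms · Schedule – 24 h biofilm formation, then 48 h compound exposure, 37 °C · Evaluation – percent inhibition of biofilm viability · Technique – 2-h Alamar Blue fluorescence, 535/590 nm excitation/emission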
# ROMK retest – ROMK channel modulator hit retest, confirmation, cell-based, thallium flux, duplicate, resupplied hits. shares compounds with ROMK primary. fluorescence ratio; stronger effect = lower value. normalized thallium flux (F/F0 slope) at 10 µM. 3,000 tested, 54% active. AID 1917, 2009;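 active = Flux at 10 µM at least 3 SD below or above vehicle control mean in one or both replicates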
# * hit, by the source's call; ? = inconclusive; / = no result given.
SMILES,ROMK primary,Pf gametocyte,Calb biofilm kill,ROMK retest
Cc1ccc(Cn2nnc3c(=O)n(CC(=O)NCc4ccco4)cnc32)cc1,-0.22,19,14,/
COc1ccc(NC(=O)CC(=O)Nc2ccc(OC)cc2)cc1,/,7,/,/
N#C/C(=C/c1ccncc1)c1nc2ccccc2c(=O)[nH]1,-6.6*,-4,4,0.042*
O=C(c1ccccc1)N1CCN(C(=S)NCc2ccc3c(c2)OCO3)CC1,-0.19,19,4,/
CCN1CC(CN(C)Cc2cn(-c3cccc(C)c3)nc2-c2cccc(F)c2)CC1=O (stereo not drawn),-0.007,17,24,/
Cc1ccc(OCCCN2C(=O)C(=O)c3cc(C)ccc32)cc1,-0.096,-7,6,/
COc1ccc(CCNC(=O)C(=O)NN=C2CCCCCCC2)cc1OC,/,18,3,/
COc1cc(/C=C2\SC(N)=NC2=O)ccc1OCC(=O)Nc1ccc(C)cc1,/,3,14,/
O=C(CCN1CCCCCC1)c1ccccc1,/,/,19,/
CCCCCCCCOC(=O)C[N+](C)(C)C/C=C(/C)Cl,-1.8,15,-15,/
CCCCC(=O)NCc1ccc(Cl)cc1,/,/,9,/
CC(/C=N/Nc1ccc2nncn2n1)=C\c1ccccc1,0.62,-2,17,/
Nc1ccc(C(=O)OCc2ccncc2)cc1[N+](=O)[O-],0.0091,/,13,/
CCOc1ccc(S(=O)(=O)NCc2ccccc2Cl)cc1C(N)=O,0.72,14,18,/
CCc1ccc(/C=C2\Oc3c(ccc(O)c3CN3CCN(CCO)CC3)C2=O)cc1,/,5,9,0.049*
CCc1ccc(S(=O)(=O)NCCc2csc(C)n2)s1,0.017,23,7,/
Cc1ccc(S(=O)(=O)Nc2ccccn2)cc1[N+](=O)[O-],-5.9*,16,7,0.076
CC(C)Sc1nc2sc3c(c2c2nnc(SCC(=O)NCc4ccco4)n12)CCCC3,/,6,/,/
CN1C(=O)/C(=C/C=C2\SCCN2C)N(C)C1=S,-0.79,/,8,/
CCN(CC)c1ccc(/C=C2\C(=O)N(c3ccc([N+](=O)[O-])cc3)N=C2N2CCOCC2)cc1,-0.02,/,/,/
CC(C)c1ccc2oc(-c3ccc(N)cc3)nc2c1,/,0,/,0.081
COC(=O)N1C(=O)[C@](c2ccsc2)(C(C)C)N1C(=O)OC,/,11,/,/
O=C(N(c1ccccc1)c1ccccc1)N(c1ccccc1)c1ccccc1,/,-13,13,/
Cc1ccc(NCc2nnc(SCC(=O)NCc3ccco3)n2CC2CCCO2)cc1Cl (stereo not drawn),-2.8*,7,/,0.067*
Cc1ccc(CNC(=O)C(=O)NCCC2=CCCCC2)cc1,1.3,-6,16,/
SMILES,ROMK primary,Pf gametocyte,Calb biofilm kill,ROMK retest
CCOC(=O)c1cc(-c2ccc(/C=N\n3cnnc3)o2)ccc1Cl,/,/,/,0.066*
CCOCC(=O)Nc1cc(C(=O)Nc2cc(C)cc(C)c2)ccc1Cl,-0.28,/,5,/
CN(CC(=O)NC1CCCc2ccccc21)S(=O)(=O)c1cccs1 (stereo not drawn),-1.1,/,14,/
CC(C)(CN1CCN(Cc2ccccc2)CC1)NS(=O)(=O)c1ccccc1,/,0,19,/
CN(C)CCNC(=O)/C(=C/c1ccc(-c2cccc(Cl)c2)o1)NC(=O)c1ccccc1,-3.7*,/,12,0.056*
O=C1NC(=O)/C(=C\c2ccc(N3CCOCC3)o2)N1,-3.6*,2,2,?
CCc1ccccc1NC(=O)C(Cc1ccccc1)c1nn[nH]n1 (stereo not drawn),/,-6,/,/
N#C/C(=C\c1cn[nH]c1-c1ccccc1)C(=O)NC1CCCCCC1,/,10,/,/
O=C(Cc1c(F)cccc1Cl)Nc1nc2ccccc2s1,-2.4,/,14,/
Cc1ccc(S(=O)(=O)N2CCC(=O)N(C(COCc3ccc(Cl)cc3)C(C)C)CC2)cc1 (stereo not drawn),-0.46,-11,15,/
CCCCc1cc(=O)oc2cc(C)cc(O)c12,/,-9,/,0.054*
Cn1c(=O)c2c(ncn2CC(=O)Nc2nccs2)n(C)c1=O,/,-14,14,/
COC(C[C@@H](O)[C@H](C)[C@@H](O)COCc1ccccc1)OC,/,3,7,/

# Screening data (PubChem)
